Experimental data as given in ChEMBL document CHEMBL1151279, “Sesquiterpenoids and norsesquiterpenoids from the Formosan soft coral Lemnalia laevis” (2005).
Values after ≈ are worked out from the molar mass of the structure shown.

Experiments:
P388 = experiment: Cytotoxicity against mouse P388 cells; format: functional; details: read-out: ED50 (the source's name)
Summary of the method: (§1)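 Cytotoxicity assay run as previously described, with test compounds at three concentrations (50, 5 and 0.5 µg/mL). HT29 cells are human colon adenocarcinoma. P-388 cells are mouse lymphocytic leukemia, supplied by J. M. Pezzuto.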

HT-29 = experiment: Cytotoxicity against human HT-29 cells; format: functional; details: read-out: ED50 (the source's name); summary of the method: as §1

For CC(=O)[C@H]1[C@H](O)CC[C@]23O[C@H]2[C@@H](O)C[C@H](C)[C@@]13C [LAEVINOL F], the EC50 (P388) was > 5 µg/mL and the EC50 (HT-29) was > 5 µg/mL.
For CC(=O)[C@H]1[C@H](O)CCC2=C[C@@H](O)C[C@H](C)[C@]21C [LAEVINOL C], the EC50 (P388) was > 5 µg/mL and the EC50 (HT-29) was > 5 µg/mL.
CC(=O)[C@H]1C(=O)CCC2=C[C@@H](O)C[C@H](C)[C@]21C [LAEVINOL E] was tested, and the EC50 (P388) was > 5 µg/mL and the EC50 (HT-29) was > 5 µg/mL.
For C[C@H]1CCC=C2CCC(C(C)(O)CO)=C[C@@]21C (some centres not stated), the EC50 (P388) was 0.21 µg/mL (≈ 0.888 µM) and the EC50 (HT-29) was 0.33 µg/mL (≈ 1.4 µM).
With CC(=O)[C@H]1[C@@H](O)CCC2=C[C@@H](O)C[C@H](C)[C@]21C [LAEVINOL B] the EC50 (P388) was > 5 µg/mL and the EC50 (HT-29) was > 5 µg/mL.
CC(=O)[C@H]1[C@H](O)CC[C@]23O[C@H]2CC[C@H](C)[C@@]13C [LAEVINOL H] was tested, and the EC50 (P388) was > 5 µg/mL and the EC50 (HT-29) was > 5 µg/mL.
With CC(=O)O[C@@H]1C(=O)CCC2=CC(=O)C[C@H](C)[C@@]2(C)/C=C\1C (single isomer, unassigned) [LAEVINONE A] the EC50 (P388) was > 5 µg/mL and the EC50 (HT-29) was > 5 µg/mL.
For CC(=O)[C@H]1[C@@H](O)CCC2=C[C@H](O)C[C@H](C)[C@]21C [LAEVINOL D], the EC50 (P388) was > 5 µg/mL and the EC50 (HT-29) was > 5 µg/mL.
With CC(=O)[C@@H]1C(=O)CC[C@]23O[C@H]2[C@H](O)C[C@H](C)[C@@]13C the EC50 (P388) was > 5 µg/mL and the EC50 (HT-29) was > 5 µg/mL.
In the case of CC(=O)[C@H]1[C@@H](OC=O)CCC2=C[C@@H](O)C[C@H](C)[C@]21C [LAEVINOL A], the EC50 (P388) is reported as > 5 µg/mL and the EC50 (HT-29) is reported as > 5 µg/mL.
In the case of CC(=O)[C@H]1[C@H](O)CC[C@]23O[C@H]2[C@H](O)C[C@H](C)[C@@]13C [LAEVINOL G], the EC50 (P388) is reported as > 5 µg/mL and the EC50 (HT-29) is reported as > 5 µg/mL.
